ChEMBL document CHEMBL4513216, “Probing the Open Global Health Chemical Diversity Library for Multistage-Active Starting Points for Next-Generation Antimalarials” (ACS Infect Dis, 2020)

Experiment: Toxicity liver stage against HepG2, at 10uM
Format: cell-based
Design: test concentration 10 uM, cell line HepG2-A16-CD81EGFP
Conditions: human, HepG2-A16-CD81EGFP cells; read-out: INHIBITION
How it was run: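 Uninfected HepG2-A16-CD81EGFP cells, 3 × 10^3 per well, 1536-well, plated on prespotted compound at 10 μM final, parasite-free screening media added to match infected plates; puromycin 10 μM positive, DMSO 0.5% negative; run in parallel with 48 h PbLuc assay at 37 °C, 5% CO2; viability by CellTiter-Glo luminescence, normalized to controls.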

Row | Structure (SMILES) | cytotoxicity at 10 µM [%]
1 | COc1cccn(Cc2nnc(-c3cccc(F)c3)o2)c1=O | 2
2 | COC(=O)c1ccc(N2CCN(C(=O)CC(F)(F)F)C(C)C2)cc1 (stereo not drawn) | 4.42
3 | Cc1cc(CN2CCC3(CC2)COC(COc2ccccn2)C3)no1 (stereo not drawn) | 5.8
4 | Cc1cc(C(=O)N2C[C@@H]3COC[C@]3(c3nnc(C4CC4)o3)C2)on1 | -10
5 | O=C(NCC(O)CO)Nc1cc(Br)ccc1F (stereo not drawn) | 1.69
6 | CC(=O)N1[C@H](Cn2cncn2)C[C@@H]2CN(c3ncccn3)CC[C@@H]21 | -2.96
7 | N#CCc1ccc(OCC(=O)NS(=O)(=O)c2ccc(Br)s2)cc1 | -5.46
8 | COCCN(CC1CCCO1)C(=O)CCNC(=O)c1ccccc1F (stereo not drawn) | -41.7
9 | O=C(Cc1ccccc1)C1CCCN(Cc2cncn2C2CCCC2)C1 (stereo not drawn) | -1.11
10 | CN1CCN(C(=O)c2cc3occc3n2Cc2ccccc2F)CC1 | 1.14
11 | COCc1ccc(C(=O)N2CCN(CC3CC3)[C@@H]3CS(=O)(=O)C[C@@H]32)o1 | -15.5
12 | COc1ccccc1OCCCn1c(C)c(C)oc1=O | 0.129
13 | CSc1ncnc(NCc2cccs2)c1C#N | -0.277
14 | CCC1CCCN(C(=O)NCc2cccnc2-n2cccn2)C1 (stereo not drawn) | -0.734
15 | Cc1ncsc1CN1CCO[C@H]2[C@H](Oc3ccccn3)CC[C@@H]21 | -0.762
16 | COc1ccccc1CN(CC1CCCO1)C(=O)c1cc(C)n[nH]1 (stereo not drawn) | -2.28
17 | COC(=O)c1cnc2c(c(C)nn2C)c1OC | 0.822
18 | OC(CN1CCC(c2ccn[nH]2)CC1)c1ccc(F)cc1F (stereo not drawn) | -17.9
19 | CCCC(=O)N1CCN(CCN(C)C)c2nc(C)ccc2C1 | -73.9
20 | Cc1cc(=O)[nH]c(SC(C)C(=O)N2CCC(NS(C)(=O)=O)CC2)n1 (stereo not drawn) | -10.4
21 | O=C(NCc1cc(-c2ccccc2)no1)NC1CCCCNC1=O (stereo not drawn) | -145
22 | CCC=C(C)C(=O)NCc1ccnc(OC2CCOCC2)c1 | 5.48
23 | FC(F)(F)C1CN(Cc2cccc(-c3ccccn3)c2)CCO1 (stereo not drawn) | -7.73

Row | Structure (SMILES) | cytotoxicity at 10 µM [%]
24 | Cc1ccc(CN(C)Cc2nc3c(cnn3C)c(=O)[nH]2)o1 | -0.972
25 | O=C(NCC1CC1)c1c2c(N3CCCC3)ncnc2n2ccccc12 | -61.1
26 | CCc1n[nH]c(C2CN(Cc3csc(COC)n3)CCO2)n1 (stereo not drawn) | 0.753
27 | O=C(Cc1ccc(F)cc1)NCCc1ccoc1 | -10.5
28 | O=C(Nc1cnn(Cc2ccc(Cl)cc2)c1)N[C@@H]1C=C[C@H](CO)C1 | -2.96
29 | Cc1cc(C(=O)N2CCOC(c3ccc(Cl)c(Cl)c3)C2)[nH]n1 (stereo not drawn) | 4.55
30 | Cc1cc(F)ccc1CNCc1cccc(C(=O)N2CCCC2)c1 | -10.8
31 | COCCN(C)S(=O)(=O)c1cc(C)cc(F)c1 | 3.49
32 | CC(C)Cn1ccnc1CNC(=O)N1CCCC1CN1CCOCC1 (stereo not drawn) | -6.29
33 | C[C@@H]1CN(C(=O)C2CCS(=O)(=O)CC2)C[C@@]1(O)C1CC1 | 3.99
34 | Cc1ccc(-n2cnnn2)cc1NCC(=O)Nc1ccccc1Cl | 7.95
35 | COC(=O)C(C)(C)NC(=O)C1CC(=O)N(CC(C)C)C1 (stereo not drawn) | -152
36 | CN1CCOC(CNCC(=O)NCCc2ccc3c(c2)OCCO3)C1 (stereo not drawn) | -10.2
37 | Cc1cccc(CN2C(=O)OCC2CO)c1F (stereo not drawn) | -2.13
38 | COCC(=O)N1CCC2(CC1)CNc1ccc(F)cc12 | 12.2
39 | Cc1noc(CCNC(=O)C2CSCN2C(=O)C2CCCC2)n1 (stereo not drawn) | -45
40 | COC(=O)c1ccc(NS(=O)(=O)c2cnc(NC(C)=O)s2)cc1 | 9.35
41 | CCc1nccn1C1CCCN(C(=O)c2cnn3cccnc23)C1 (stereo not drawn) | -18.2
42 | CCOCC1CN(C(=O)c2cscn2)Cc2cn(C)nc21 (stereo not drawn) | -76.6
43 | Cc1cnn(Cc2cc(F)ccc2F)c1NC(=O)CNC(=O)C1CC1 | 2.3
44 | C=C(C)COc1cccc(CNC(CC(C)C)c2ncnn2C)c1 (stereo not drawn) | 1.16
45 | O=C(NC1CCCCC1)c1ccc(Oc2ccc3nncn3n2)cc1 | 2.17
46 | COc1cc(N2CCN(Cc3ccc(C)o3)C(CCO)C2)nc(N)n1 (stereo not drawn) | 2.8

Row | Structure (SMILES) | cytotoxicity at 10 µM [%]
47 | Cc1noc(C)c1CN1CC[C@H]2[C@H]1CCN2CC1CCOCC1 | 2
48 | O=C(CN1CCCC(Cn2cncn2)C1)NCCCc1ccccc1 (stereo not drawn) | -10.7
49 | CN(C)C(=O)CN1CCC2(CCCN(Cc3ccoc3)C2)C1=O (stereo not drawn) | -103
50 | COc1ccc2c(ccn2CCN)c1 | -0.73
51 | CN1[C@H](CO)C[C@H](CNCc2ccc(Cl)c(F)c2)[C@@H]1c1ccccc1F | -8.39
52 | CCC=C(C)C(=O)N1CSCC1C(=O)N(C)CCc1ccncc1 (stereo not drawn) | -9.72
53 | CC(C)CC1(C(=O)NCCc2nncn2C2CC2)CCC1 | -1.06
54 | O=S(=O)(Cc1ccccc1F)NCCCN1CCCCC1 | 17.3
55 | COc1ccccc1NCC(=O)NCc1scnc1C | 5.48
56 | CN1CC2(CNCCN(C(=O)Nc3ccccc3)C2)CC1=O (stereo not drawn) | 1.26
57 | O=C(CCn1c(=O)oc2ccccc21)NCC(O)c1ccc(F)c(F)c1 (stereo not drawn) | -12.5
58 | O=C(CCNC(=O)C1CCCC1)NCc1ccccc1Cn1cncn1 | -5.63
59 | CCc1nc(N2CCCC(CO)(CCOC)C2)ncc1C (stereo not drawn) | 4.93
60 | CC(C)(O)c1cn(C2CCN(C(=O)CCC(F)(F)F)CC2)nn1 | 1.93
61 | CN(C)c1ncc(C2Nc3ccccc3C3=NCCCN32)cn1 (stereo not drawn) | -23.2
62 | Cc1cnn(CCCNC(=O)NC(C)C(=O)Nc2ccccc2)c1 (stereo not drawn) | 7.04
63 | Cc1nc(C2CCCN(C(C)C)C2)sc1Br (stereo not drawn) | -4.52
64 | c1coc(CN2CCC(c3ccc4c(c3)OCO4)CC2)c1 | -1.55
65 | CO[C@@H]1CC[C@@H](N(C)C(=O)COc2ccc(F)cc2)[C@H]1O | 8.47
66 | FC(F)(F)c1ccc(-c2cc(NC3CCNCC3)nc3[nH]ccc23)nc1 | -0.608
67 | CCc1sc(C(=O)Nc2cnn(CC(=O)NC3CC3)c2)cc1C | -2.17
68 | CN(C)C(=O)C1CCN(c2cncc(-n3cccn3)n2)CC1 | -10.9
69 | COc1ncccc1C(=O)NC1CCOc2ccccc21 (stereo not drawn) | -6.25

Row | Structure (SMILES) | cytotoxicity at 10 µM [%]
70 | Cc1cn2c(n1)CCC(NC(=O)c1ccc(CS(C)(=O)=O)o1)C2 (stereo not drawn) | -5
71 | CCn1nc(C)c2ncnc(N3CCCC(C)C3)c21 (stereo not drawn) | 9.18
72 | CCc1ccc(CN2CCC3(CCCN(C(=O)N(C)C)C3)C2)o1 (stereo not drawn) | 7.07
73 | Cc1cccc(CCNC(=O)CCS(=O)(=O)C2CCCC2)c1 | 9.27
74 | Cc1nc(C)n(C2CCCN(C(=O)c3ccc(O)nc3)C2)n1 (stereo not drawn) | -1.95
75 | O=C(NCC1(O)CCSC1)c1ccoc1 (stereo not drawn) | -12.7
76 | Cc1csc(NC(=O)C2(C)CCCO2)n1 (stereo not drawn) | -2.54
77 | CCNc1ncc(C(=O)NC2CCc3ccccc3C2)cn1 (stereo not drawn) | 82.6
78 | COCC1c2c(cnn2C)CCN1Cc1cccc(C)c1 (stereo not drawn) | 0.951
79 | c1ccc2c(c1)CC(N1CCCN(Cc3cccc4nonc34)CC1)C2 | -2.37
80 | N#CCCN(CCC#N)C(=O)c1ccc(COc2ccccc2C#N)o1 | -16.6
81 | O=C(COCc1ccccc1Cl)N1CCN(c2ncccn2)CC1 | 6.43
82 | CC(C)[C@@H]1CN(Cc2c[nH]nc2-c2ccc(F)cc2)C[C@H]1NS(C)(=O)=O | -0.882
83 | CN(C)C(=O)c1ccc2c(c1)N(C)C(CC(=O)NC(C)(C)CO)CO2 (stereo not drawn) | 8.38
84 | CN(CCCOc1ccccc1)S(=O)(=O)N1CCOCC1 | 4.38
85 | CC(Cn1cccn1)NCc1csc(-c2cccs2)n1 (stereo not drawn) | -8.85
86 | Cc1cc(C)n(C2CCCN(C(=O)c3cccc4[nH]ncc34)C2)n1 (stereo not drawn) | 6.22
87 | Cc1ncsc1CCCNC(=O)C1CC2(CCNCC2)CN1C (stereo not drawn) | 9.18
88 | CCN1CC(C(=O)NCc2ccc3c(c2)nc(C)n3C)CCC1=O (stereo not drawn) | -6.9
89 | Cc1cnn(CC2CCCN2C(=O)c2cc(C)nc3[nH]nc(C)c23)c1 (stereo not drawn) | -12.4
90 | CNC(=O)c1ccc2c(OC)n(C)nc2c1 | -2.43
91 | N#CCSCC(=O)NCC1CCCCC1 | 8.32
92 | CN(C)C(=O)COCc1cncc2c1CCN(C1CCOCC1)C2 | 9.66

Row | Structure (SMILES) | cytotoxicity at 10 µM [%]
93 | Cn1nc(C(=O)N2CCOCC2)cc1C(=O)Nc1ccc(Cl)cc1Cl | -7.41
94 | CNC(=O)[C@@H]1[C@@H](c2ccccc2)CN2CCN(Cc3ccccn3)C[C@H]12 | 8.76
95 | COCc1cnc2n1CCN(S(=O)(=O)N(C)C)C2C (stereo not drawn) | 16.8
96 | c1ccc(Cc2nnc(CN3CCOC(Cn4cccn4)C3)o2)cc1 (stereo not drawn) | -8.48
97 | CS(=O)(=O)N1CCC(Oc2ccc(C(=O)NC3CCOC3)cc2Cl)CC1 (stereo not drawn) | -4.88
98 | COCc1ccccc1NCc1csc(NC(C)=O)n1 | -1.36
99 | O=C(CCc1ccccc1F)N1CCC(Nc2cccnn2)CC1 | -3.78
100 | COc1ccc2c(C)c(C(=O)NCCCc3csc(N)n3)oc2c1 | 2.58
101 | CN1CCN(C(=O)c2cc3c(s2)CCN3C(=O)C2CC2)CC1 | 8.52
102 | O=C(Cc1ccccn1)N1C[C@H]2CCC[C@@]2(COc2ccccn2)C1 | 1.86
103 | CCN(C(=O)c1nc2c(s1)CCCN2C(C)=O)C(C)C | -0.802
104 | CC(C)c1nccc(CN2CCCC(O)(CN(C)C)C2)n1 (stereo not drawn) | 2.89
105 | CCc1nc2n(n1)CCCC2Nc1nc(C(C)C)ns1 (stereo not drawn) | 3.88
106 | CCc1nc(C2CCCN(C(=O)c3ccc4[nH]nnc4c3)C2)no1 (stereo not drawn) | 2.67
107 | CCc1nc(C)c(C(=O)NCCn2nc3ccccn3c2=O)s1 | -9.42
108 | CCc1c(C)nn(CC(=O)NC(C(=O)O)c2c(C)n[nH]c2C)c1C (stereo not drawn) | 5.79
109 | Cc1ccc(CN2CCOCC2c2[nH]ncc2C)cn1 (stereo not drawn) | 4.52
110 | Cc1ncsc1C(=O)NCCSCc1cccs1 | -2.11
111 | CC(=O)Nc1ccc(C(=O)N(C)C(C)Cc2cc(C)ccn2)cn1 (stereo not drawn) | 1.32
112 | Cc1noc(C2CCCCN2C(=O)NCc2ccco2)n1 (stereo not drawn) | 0.986
113 | CN1CCC2(CCN(Cc3nccs3)CC2)C1=O | -3.03
